Compounds with a hit are over-represented: about 3.9% of the library has one in this group of screens.
FLuc stim CS = FLuc activators, initial screening, artefact control for FLuc-dependent activation tests, biochemical, ATPlite luminescence | AID 1027, 2008 | 200,000 tested, under 10 active | Luciferin 4-monooxygenase (Photinus pyralis), P08659 | ATPlite luciferase biochemical, 10 min; 0 = ATP-free wells, 1 = DMSO control | activation factor at 10 µM;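 active = luciferase activation factor, scaled between plate controls, of at least 2 with compound at 10 µM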
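Assay system – cell-free luciferase reagent · Medium – PBS-based ATP solution · Dosing – test compounds dosed from 2 mM stocks in 100% DMSO · Timing – 10 min, room temperature · Technique – light output (luminescence) · Measure – luminescence gain marking luciferase activators · Controls – No-ATP low control, compound-free enzyme-plus-ATP high control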
Rad51 HR inh = human RAD51 strand exchange inhibitors, primary screen, biochemical, fluorescence; hRad51 DNA strand exchange, fluorescence dequenching; inhibition, % at 10 µM; hit rate 0.085% among 200,000; AID 1385, 2008;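 active = inhibition above 40% at the single screening dose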;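 note: 0% = DMSO control wells and 100% = blanks with heterologous ssDNA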
Target sequence (Q06609 whole entry, looked up): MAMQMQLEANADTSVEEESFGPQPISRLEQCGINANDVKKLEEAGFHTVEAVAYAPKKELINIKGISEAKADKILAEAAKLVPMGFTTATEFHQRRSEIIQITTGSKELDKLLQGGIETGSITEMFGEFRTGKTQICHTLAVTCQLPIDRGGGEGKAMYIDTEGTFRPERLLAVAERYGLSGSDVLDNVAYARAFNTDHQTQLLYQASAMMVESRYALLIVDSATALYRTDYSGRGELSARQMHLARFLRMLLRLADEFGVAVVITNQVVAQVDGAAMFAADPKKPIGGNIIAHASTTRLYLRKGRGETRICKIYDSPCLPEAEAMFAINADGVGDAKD
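material = hRad51 filaments on single-stranded DNA | reagent = Donor/quencher-labelled 47-bp dsDNA substrate | compound = 10 µM final, single point | schedule = strand-exchange reaction 15 min at room temperature | measured by = fluorescein emission 520 nm, excitation 485 nm | read-out basis = % inhibition versus plate control and blank means | benchmarks = plate controls and plate blanks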
FLuc inhib CS = firefly luciferase enzyme inhibitors, primary screen, artefact control for luciferase-based inhibitor screens, biochemical, luminescence, ATPLite; Luciferin 4-monooxygenase (Photinus pyralis), P08659; 10 min; inhibition, % at 10 µM; hit rate 1.5% among 200,000; AID 1006, 2008;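 active = inhibition above about 50% when tested at 10 µM, limit read from the data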
NF-kB neuron act = activators of NF-kB expression in neurons, primary screen, cell-based, HTS. human neuronal cells, NF-kB reporter expression; active compounds read high. fold change at 12.5 µM. hit rate 1.6% among 190,000; in the data active = fold change above about 3.3
STAT1 activator = STAT1 signaling activators, primary screen, cell-based, HTS, luciferase reporter; NIH 3T3 STAT1-luciferase reporter, IFN-gamma, luminescence; 100% = IFN-gamma alone, no compound; activation (% of control), % at 5.5 µM; hit rate 2.6% among 200,000; AID 932, 2007;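 active = activation above the screen-wide mean activation plus 3 SD, cut at about 130% in these data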;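 note: raw ratio to IFN-gamma control signal so 100% means no change and 0% no light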
APP 5'UTR act = activators of APP 5'UTR luciferase reporter, primary screen, SH-SY5Y cells | activation, % at 2 µM | AID 1276, 2008 | hit rate 1% among 190,000 | SH-SY5Y APP 5'UTR luciferase reporter, luminescence; zero percent = DMSO vehicle wells;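 active = activation above a set limit, based on mean plus 3 SD of controls, cut at about 140% in these data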
* hit, by the source's call; x = no result given.

SMILES	FLuc stim CS	Rad51 HR inh	FLuc inhib CS	NF-kB neuron act	STAT1 activator	APP 5'UTR act
COc1ccc(O)c(/C=N/N=C2/C(=O)Nc3ccccc32)c1	0.2	6.2	81.1*	1.12	108.5	-27.1
CCOc1ccc2nc(NC(=O)c3cnccn3)sc2c1	0.5	x	45.9	3.29	138.2*	38.4
CC(=O)Nc1ccc(Oc2ccc(-c3noc(C)n3)cc2)cc1	1	-7.8	-2.2	1.22	105.9	4.4
CCCCCCc1ccc(-c2ncc(N)cn2)cc1	1	3.5	4.1	4.39*	138.7*	69.6
O=C1CSc2ccc(C(=O)Nc3cccc(S(=O)(=O)Nc4ccc(Br)cc4)c3)cc2N1	1	-5.4	-3.0	0.85	77.1	-6.6
CCCCCOC(=O)c1[nH]c2c(c1C)C(=O)CC(c1ccco1)C2 (centres undefined)	1.1	-1.5	-8.9	5.16*	101.8	-95.3
c1csc(CSc2nc3ccccc3s2)c1	0.8	-3.8	15.8	2.81	145.0*	54.9
O=C1OC(c2ccc(Br)cc2)=N/C1=C\N1CCCCC1	1	-7.0	-0.2	1.98	137.6*	6.3
COc1cccc(C(=O)Nc2sc(C(C)C)cc2C(N)=O)c1OC	x	21.7	x	x	x	x
CC(=O)Oc1ccc(-c2nc(-c3cccnc3)no2)cc1	0.4	-1.5	59.8*	2.85	118.4	x
C/C(=C\C(=O)c1ccc(C)cc1)Nc1ccc(N2CCOCC2)cc1	1.1	2.8	-9.0	1.04	102.7	-0.8
Cc1ccc(OCCn2cnc3c(N)ncnc32)cc1	1.1	-1.2	-9.0	2.11	129.2*	-4.3
O=C(Nc1ccc2ccccc2c1)c1cnccn1	0.5	-3.9	46.8	6.53*	112.3	156.6*
C=C(C)Cn1c(C)cc(C)c(S(=O)(=O)c2cccc(C)c2)c1=O	1.1	-13.4	-6.1	0.97	89.8	14.2
Cc1ccc(OCC(=O)Nc2ccc3c(c2)OCO3)c(C)c1	0.5	x	54.5*	x	111.4	25.3
CCOc1ccc2ccccc2c1CNCCN1CCOCC1	1	-9.0	-4.1	7.73*	102.5	1.5
CC(=O)Nc1ccc(C(=O)N/N=C/c2ccc(F)cc2)cc1	1	5.0	3.7	1.27	109.2	16.7
O=C(OCc1cncs1)c1ccccc1	1	29.0	-2.8	1.38	98.3	12.5
COc1ccc(C(=O)/C=C/c2cn(CN3CCN(C)CC3)c3ccccc23)cc1	0.9	x	12.8	6.45*	112.6	52.2
Brc1ccccc1OCCOc1cccc2cccnc12	0.9	8.3	7.4	1.45	119.2	0.3
COc1ccc2cc(/C(C)=N/NC(=O)C3CC3)ccc2c1	0.6	-9.8	35.1	2.35	146.7*	66.6
CC(=O)N=C(N)Sc1nc2ccccc2[nH]1	0.8	-3.7	24.9	2.7	134.5*	63.2
Cc1cc(C)cc(NC(=O)Nc2ccc(N3CCCCC3)cc2)c1	x	-6.7	x	x	x	x
O=C(Nc1ccccn1)c1sc2cccc(F)c2c1Cl	0.2	20.0	80.7*	5.67*	84.4	179.2*
CC(=O)Nc1ccc2c(c1)ncn2C	1.1	-0.8	-6.6	1.36	98.5	14.8
SMILES	FLuc stim CS	Rad51 HR inh	FLuc inhib CS	NF-kB neuron act	STAT1 activator	APP 5'UTR act
c1ccn(-c2ccc(-c3ccn[nH]3)cc2)c1	0.5	-1.3	52.4*	2.72	142.7*	86.8
COc1ccc(C2Nc3ccccc3C(=O)N2c2ccc(C)cc2)cc1COc1ccccn1 (centres undefined)	1	5.0	3.4	2	130.8*	119.9
Cn1/c(=N/NC(=O)c2ccccc2F)sc2ccccc21	0.7	-0.2	30.5	2.01	149.0*	78.9
CCOC(=O)CSc1ccc(-c2nc3cc(C)c(C)cc3[nH]2)cn1	0.4	-5.9	64.4*	0.88	109.8	16.1
COC(=O)c1ccc(N=NNc2ccc(C(=O)OC)cc2)cc1	1	x	-0.8	3.5*	148.0*	126.6
O=C(Nc1nc2ccccc2[nH]1)c1ccccc1F	0	-2.8	95.8*	0.37	29.5	-1.4
CCOc1cc(Br)c(Br)c(C=Nc2ccc(NC(C)=O)cc2)c1O	1.1	-26.4	-7.8	1.37	98.2	13.5
N=C(N)N1CCN(Cc2ccccc2)CC1	1	x	-3.4	1.07	98.8	-14.4
O=C(N/N=C/c1ccccn1)c1ccccc1	0.4	17.8	55.9*	1.78	118.0	23.4
Cc1c(C#N)c(O)n(C)c(=O)c1N=Nc1ccc(S(N)(=O)=O)cc1	1	-11.4	-0.9	1.09	141.2*	-1.3
COc1ccc(NC(=O)c2csc(Cc3ccccc3)n2)cc1	0.8	4.2	15.5	2.16	100.5	x
CC1CN(C(=O)c2c(Br)cnn2C)CC(C)O1 (centres undefined)	1.1	4.6	-6.2	0.98	109.0	5.7
Cc1cc(/C=N\NC(=O)COc2cccc3cccnc23)c(C)n1-c1ccccc1	0.3	0.7	71.4*	0.59	98.9	-6.4
O=C(NN1C(=O)c2ccccc2NC1c1ccoc1)c1ccccc1 (centres undefined)	1.1	47.8*	-5.8	1.4	107.8	16.8
O=C(COc1ccccc1[N+](=O)[O-])N/N=C/c1cccc(OC(=O)c2ccc3c(c2)OCO3)c1	1	-6.1	-2.1	2.52	141.4*	48.1
CN1C(C(=O)NCc2ccccc2)CC2Cn3c(nc4cc5ccccc5cc43)C21 (centres undefined)	x	3.1	x	x	x	x
CC(C)(C)OC(=O)N/N=C/c1ccc(Br)cc1	0.9	4.7	9.7	4.47*	148.9*	129.3
O=C(Nc1ccc(N2CCOCC2)c(Cl)c1)c1ccccc1F	0.7	-0.4	27.5	5.11*	137.5*	126.9
CCc1ccc(/C(C)=N/NC(=O)c2ccccn2)cc1	0.9	-2.8	10.1	1.29	105.8	-12.7
Cc1ccc2oc(C(=O)Nc3nnc(C)s3)c(C)c2c1	0.4	6.6	59.0*	4.7*	140.9*	7.8
Cc1cc(/C=N/NC(=O)c2ccccn2)c(C)n1-c1cccc([N+](=O)[O-])c1	0.9	-2.1	10.8	1.19	120.4	41.4
COc1ccc2oc(C(=O)NC(C)(C)C)c(C)c2c1	0.7	0.7	27.0	0.96	145.5*	80.2
CCN(CC)C(=S)SC1CCCCN(C(=O)c2ccccc2)C1=O (centres undefined)	x	-11.5	x	x	x	x
